According to article PMC9508631 (Saudi Pharmaceutical Journal : SPJ, 2022):

How the values were obtained:
[1] = tested on: PDE5; details: ref Bischoff, 2004; cited from earlier work
[2] = Stability of TAD in rat plasma under storage and processing conditions; format: in vitro ADME; details: for Processed sample stability, RE% / Processed sample stability, calculated conc. (Mean ± SD): autosampler, room temperature 24 h; for Freeze–thaw stability, RE% / Freeze–thaw stability, calculated conc. (Mean ± SD): three freeze–thaw cycles; for Long term stability, RE% / Long term stability, calculated conc. (Mean ± SD): −30 °C for 30 days
How it was run: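 Test compound spiked into blank rat plasma as QC samples at 0.5, 10 and 100 ng mL−1. Conditions: bench-top thaw at room temperature for 6 h (triplicates); −30 °C for 30 days; three freeze–thaw cycles (24 h at −30 °C, ambient thaw); processed samples held in the autosampler at room temperature for 24 h. Quantified by FPSE-UPLC-ESI-MS/MS, with peak areas compared against freshly prepared QCs; acceptance RE <15%.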

[3] = actual conc. 0.5 ng mL^-1, room temperature 6 h

| Structure (SMILES) | Selectivity for PDE5 [1] [times] | Processed sample stability, RE% ([2]; actual conc. 0.5 ng mL^-1) [%] | Processed sample stability, calculated conc. (Mean ± SD) ([2]; actual conc. 0.5 ng mL^-1) [ng/mL] | Benchtop stability, RE% [2, 3] [%] | Benchtop stability, calculated conc. (Mean ± SD) [2, 3] [ng/mL] | Freeze–thaw stability, RE% ([2]; actual conc. 0.5 ng mL^-1) [%] | Freeze–thaw stability, calculated conc. (Mean ± SD) ([2]; actual conc. 0.5 ng mL^-1) [ng/mL] | Long term stability, RE% ([2]; actual conc. 0.5 ng mL^-1) [%] | Long term stability, calculated conc. (Mean ± SD) ([2]; actual conc. 0.5 ng mL^-1) [ng/mL] | Processed sample stability, RE% ([2]; actual conc. 10 ng mL^-1) [%] | Processed sample stability, calculated conc. (Mean ± SD) ([2]; actual conc. 10 ng mL^-1) [ng/mL] | Benchtop stability, calculated conc. (Mean ± SD) ([2]; actual conc. 10 ng mL^-1, room temperature 6 h) [ng/mL] | Freeze–thaw stability, calculated conc. (Mean ± SD) ([2]; actual conc. 10 ng mL^-1) [ng/mL] | Long term stability, RE% ([2]; actual conc. 10 ng mL^-1) [%] | Long term stability, calculated conc. (Mean ± SD) ([2]; actual conc. 10 ng mL^-1) [ng/mL] | Processed sample stability, calculated conc. (Mean ± SD) ([2]; actual conc. 100 ng mL^-1) [ng/mL] | Benchtop stability, calculated conc. (Mean ± SD) ([2]; actual conc. 100 ng mL^-1, room temperature 6 h) [ng/mL] | Freeze–thaw stability, RE% ([2]; actual conc. 100 ng mL^-1) [%] | Freeze–thaw stability, calculated conc. (Mean ± SD) ([2]; actual conc. 100 ng mL^-1) [ng/mL] | Stability in rat plasma under the storage and processing situations ([2]; all four stability tests, RE% and RSD% within 15%) |
| --- | --- | --- | --- | --- | --- | --- | --- | --- | --- | --- | --- | --- | --- | --- | --- | --- | --- | --- | --- | --- |
| CCCc1nn(C)c2c(=O)[nH]c(-c3cc(S(=O)(=O)N4CCN(C)CC4)ccc3OCC)nc12 [SLD, sildenafil] | 41 | – | – | – | – | – | – | – | – | – | – | – | – | – | – | – | – | – | – | – |
| CN1CC(=O)N2[C@H](c3ccc4c(c3)OCO4)c3[nH]c4ccccc4c3C[C@@H]2C1=O [TAD, Tadalafil] | 1000 | −2.0 | 0.490 ± 0.011 | −1.60 | 0.492 ± 0.012 | −3.8 | 0.481 ± 0.022 | −2.60 | 0.487 ± 0.018 | 0.50 | 10.05 ± 0.195 | 9.98 ± 0.251 | 9.85 ± 0.263 | 1.10 | 10.11 ± 0.219 | 99.48 ± 1.824 | 99.90 ± 1.850 | 0.22 | 100.22 ± 2.054 | stable |
